This is an account of results in ChEMBL document CHEMBL4038327, “Inhibitory Kappa B Kinase α (IKKα) Inhibitors That Recapitulate Their Selectivity in Cells against Isoform-Related Biomarkers” (J Med Chem, 2017).

Bounds are passed on as bounds.

The target of series [1] is T1, Inhibitor of nuclear factor kappa-B kinase subunit beta (Homo sapiens, UniProt O14920).
T1 sequence (O14920 whole entry): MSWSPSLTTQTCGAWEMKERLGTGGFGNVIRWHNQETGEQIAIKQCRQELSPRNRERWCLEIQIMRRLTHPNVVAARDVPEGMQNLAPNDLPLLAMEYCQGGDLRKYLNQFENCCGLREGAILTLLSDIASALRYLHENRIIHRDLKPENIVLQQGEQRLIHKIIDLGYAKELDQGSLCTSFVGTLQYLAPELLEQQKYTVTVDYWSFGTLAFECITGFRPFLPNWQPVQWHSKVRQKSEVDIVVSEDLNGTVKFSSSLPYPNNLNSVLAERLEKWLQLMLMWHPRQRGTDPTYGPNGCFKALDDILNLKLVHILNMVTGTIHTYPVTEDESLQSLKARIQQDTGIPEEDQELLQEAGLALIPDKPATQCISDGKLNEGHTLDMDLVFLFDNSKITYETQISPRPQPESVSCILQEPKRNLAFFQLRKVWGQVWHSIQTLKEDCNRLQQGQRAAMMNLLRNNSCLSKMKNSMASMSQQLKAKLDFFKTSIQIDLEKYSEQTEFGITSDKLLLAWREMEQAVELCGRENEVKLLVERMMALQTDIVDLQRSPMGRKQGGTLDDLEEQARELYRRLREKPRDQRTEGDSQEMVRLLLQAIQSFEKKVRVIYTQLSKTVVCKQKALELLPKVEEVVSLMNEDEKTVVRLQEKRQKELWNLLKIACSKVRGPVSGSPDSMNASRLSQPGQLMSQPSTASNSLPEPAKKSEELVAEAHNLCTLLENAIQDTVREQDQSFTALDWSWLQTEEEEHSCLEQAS
The experiment in a line: Inhibition of IKKbeta in human U2OS cells assessed as decrease in TNFalpha induced p65 phosphorylation at ser536 residues at 100 uM preincubated for 1 hr followed by TNFalpha stimulation for 30 mins by Western blot analysis. The format is cell-based. As to conditions: 0.5 h; call rule not given here. An outline of the steps:
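U2OS cells were grown in McCoy's 5A medium at 37 °C under 5% CO2 and made quiescent by 24 h serum deprivation. They were then pretreated with compound before agonist stimulation in serum-free medium. Phospho-p100, IκBα levels and phospho-p65 (Ser536) were assessed by Western blot.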
On the technique in general: Immunoblotting shows a protein as a band on a membrane.

The target in series [2] is T2, Serine/threonine-protein kinase D1 (Homo sapiens) (UniProt Q15139).
T2 sequence (whole entry): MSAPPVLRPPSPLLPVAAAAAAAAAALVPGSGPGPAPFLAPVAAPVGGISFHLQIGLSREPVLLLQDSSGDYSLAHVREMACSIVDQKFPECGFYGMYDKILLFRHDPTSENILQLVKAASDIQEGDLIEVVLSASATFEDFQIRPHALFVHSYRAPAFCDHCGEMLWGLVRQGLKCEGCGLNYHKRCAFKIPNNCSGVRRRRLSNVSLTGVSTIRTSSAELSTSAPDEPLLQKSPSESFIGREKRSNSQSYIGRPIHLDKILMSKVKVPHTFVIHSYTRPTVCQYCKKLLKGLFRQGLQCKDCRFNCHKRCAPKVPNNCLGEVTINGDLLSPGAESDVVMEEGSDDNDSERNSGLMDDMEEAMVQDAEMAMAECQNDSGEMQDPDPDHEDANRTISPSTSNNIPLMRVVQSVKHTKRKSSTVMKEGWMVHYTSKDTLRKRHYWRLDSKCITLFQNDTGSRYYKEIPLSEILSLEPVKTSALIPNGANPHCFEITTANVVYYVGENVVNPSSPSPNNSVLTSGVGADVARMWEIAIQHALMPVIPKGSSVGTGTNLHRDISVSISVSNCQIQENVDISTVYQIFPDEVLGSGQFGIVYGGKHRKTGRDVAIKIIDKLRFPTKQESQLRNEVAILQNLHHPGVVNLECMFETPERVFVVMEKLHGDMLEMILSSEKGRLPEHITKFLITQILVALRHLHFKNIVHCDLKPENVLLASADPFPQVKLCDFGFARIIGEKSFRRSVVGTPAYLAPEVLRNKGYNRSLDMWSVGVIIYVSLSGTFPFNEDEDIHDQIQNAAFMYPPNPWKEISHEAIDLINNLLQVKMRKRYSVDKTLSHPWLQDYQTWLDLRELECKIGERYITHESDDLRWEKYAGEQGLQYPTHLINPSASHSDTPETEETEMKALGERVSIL
Briefly: Inhibition of N-terminal His6 tagged recombinant human full length PKCmu expressed in Sf21 cells at 10 uM relative to control. In a few lines: (§1)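 Outsourced commercial kinase panel run at a single concentration, with duplicate assay points.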

Series [3] deals with Dual specificity mitogen-activated protein kinase kinase 1 (Homo sapiens) (UniProt Q02750). Briefly: Inhibition of N-terminal GST tagged/C-terminal His6-tagged recombinant full length human Mek1 expressed in Escherichia coli cells at 10 uM relative to control. An outline of the steps: as §1
Dual specificity mitogen-activated protein kinase kinase 1 (Homo sapiens), sequence (Q02750 whole entry): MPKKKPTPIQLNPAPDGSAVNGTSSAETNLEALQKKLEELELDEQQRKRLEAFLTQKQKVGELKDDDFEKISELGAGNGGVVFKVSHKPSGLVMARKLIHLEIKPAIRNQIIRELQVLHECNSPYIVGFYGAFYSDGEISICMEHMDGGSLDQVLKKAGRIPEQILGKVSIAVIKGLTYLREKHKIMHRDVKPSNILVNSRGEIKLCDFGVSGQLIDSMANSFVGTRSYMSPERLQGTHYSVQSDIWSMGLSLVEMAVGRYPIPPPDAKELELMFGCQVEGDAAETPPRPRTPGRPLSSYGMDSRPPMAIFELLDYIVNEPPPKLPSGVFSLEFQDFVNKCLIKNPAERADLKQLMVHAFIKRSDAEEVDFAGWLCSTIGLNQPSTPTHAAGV
The target in series [4] is Glycogen synthase kinase-3 beta (Homo sapiens) (UniProt P49841). The experiment in a line: Inhibition of human N-terminal GST-tagged GSK3beta at 10 uM relative to control. An outline of the steps: as §1
Glycogen synthase kinase-3 beta (Homo sapiens), sequence (P49841 whole entry, looked up, the tested form may be a part, canonical isoform): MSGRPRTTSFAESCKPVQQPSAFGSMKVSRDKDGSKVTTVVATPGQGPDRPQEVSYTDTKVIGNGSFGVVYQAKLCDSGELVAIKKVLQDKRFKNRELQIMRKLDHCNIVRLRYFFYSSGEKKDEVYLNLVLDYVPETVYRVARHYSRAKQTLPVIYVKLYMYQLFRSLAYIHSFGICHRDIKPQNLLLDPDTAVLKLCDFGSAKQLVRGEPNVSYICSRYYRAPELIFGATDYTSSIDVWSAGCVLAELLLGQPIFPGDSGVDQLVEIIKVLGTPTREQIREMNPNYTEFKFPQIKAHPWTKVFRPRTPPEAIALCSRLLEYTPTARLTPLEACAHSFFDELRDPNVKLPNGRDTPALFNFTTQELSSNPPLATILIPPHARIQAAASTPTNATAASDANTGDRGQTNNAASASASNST
The target of series [5] is Casein kinase I isoform delta (Homo sapiens) (UniProt P48730). Briefly: Inhibition of recombinant human N-terminal GST-tagged CK1delta (1 to 294 residues) expressed in Escherichia coli at 10 uM relative to control. An outline of the steps: as §1
Casein kinase I isoform delta (Homo sapiens), sequence (P48730 whole entry, looked up, the tested form may be a part, canonical isoform): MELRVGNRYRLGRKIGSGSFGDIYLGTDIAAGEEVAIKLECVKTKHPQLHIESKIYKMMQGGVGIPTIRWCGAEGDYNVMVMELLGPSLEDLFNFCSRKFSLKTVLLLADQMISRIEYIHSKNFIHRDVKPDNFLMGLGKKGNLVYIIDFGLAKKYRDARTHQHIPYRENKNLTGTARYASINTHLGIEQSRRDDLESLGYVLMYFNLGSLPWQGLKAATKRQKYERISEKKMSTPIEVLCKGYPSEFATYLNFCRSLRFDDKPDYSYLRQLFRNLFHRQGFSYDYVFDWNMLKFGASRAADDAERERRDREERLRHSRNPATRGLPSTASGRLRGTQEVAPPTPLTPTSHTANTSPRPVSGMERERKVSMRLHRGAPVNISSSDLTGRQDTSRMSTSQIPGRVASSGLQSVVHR
Series [6] concerns the target Serine/threonine-protein kinase Chk2 (Homo sapiens) (UniProt O96017). Briefly: Inhibition of N-terminal GST and C-terminal His6 tagged recombinant human CHK2 expressed in Escherichia coli cells at 10 uM relative to control. In a few lines:
as §1

Series [7] addresses Calcium/calmodulin-dependent protein kinase type 1 (Homo sapiens) (UniProt Q14012). Briefly: Inhibition of N-terminal GST tagged recombinant human CaMK1 (2 end residues) expressed in Escherichia coli cells at 10 uM relative to control. An outline of the steps: as §1
Series [8] deals with T3, Aurora kinase A (Homo sapiens) (UniProt O14965).
T3 sequence (whole entry): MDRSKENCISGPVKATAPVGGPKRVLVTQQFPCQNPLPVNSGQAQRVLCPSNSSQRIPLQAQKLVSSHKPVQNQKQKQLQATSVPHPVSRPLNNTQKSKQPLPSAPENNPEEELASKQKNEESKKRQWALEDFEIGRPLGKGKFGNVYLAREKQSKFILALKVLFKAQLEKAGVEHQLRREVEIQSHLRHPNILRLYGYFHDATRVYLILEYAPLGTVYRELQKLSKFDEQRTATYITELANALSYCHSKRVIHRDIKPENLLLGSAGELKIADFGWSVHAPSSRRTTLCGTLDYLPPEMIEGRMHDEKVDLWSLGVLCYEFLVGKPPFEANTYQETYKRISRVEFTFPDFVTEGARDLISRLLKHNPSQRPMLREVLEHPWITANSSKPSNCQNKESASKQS
Briefly: Inhibition of N-terminal His6 tagged recombinant human full length Aurora A expressed in Sf21 cells at 10 uM relative to control. An outline of the steps: as §1

Calcium/calmodulin-dependent protein kinase type 1 (Homo sapiens), sequence (Q14012 whole entry, looked up): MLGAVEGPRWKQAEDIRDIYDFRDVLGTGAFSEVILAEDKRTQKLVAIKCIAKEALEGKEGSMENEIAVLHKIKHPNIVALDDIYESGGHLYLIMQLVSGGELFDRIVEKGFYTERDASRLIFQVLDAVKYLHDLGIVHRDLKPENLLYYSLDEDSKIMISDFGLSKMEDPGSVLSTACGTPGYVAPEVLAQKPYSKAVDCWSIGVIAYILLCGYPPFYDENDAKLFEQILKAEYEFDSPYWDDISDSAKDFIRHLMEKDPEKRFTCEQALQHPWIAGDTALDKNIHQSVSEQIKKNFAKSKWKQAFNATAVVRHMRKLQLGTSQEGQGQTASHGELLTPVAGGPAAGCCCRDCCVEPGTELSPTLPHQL
Serine/threonine-protein kinase Chk2 (Homo sapiens), sequence (O96017 whole entry): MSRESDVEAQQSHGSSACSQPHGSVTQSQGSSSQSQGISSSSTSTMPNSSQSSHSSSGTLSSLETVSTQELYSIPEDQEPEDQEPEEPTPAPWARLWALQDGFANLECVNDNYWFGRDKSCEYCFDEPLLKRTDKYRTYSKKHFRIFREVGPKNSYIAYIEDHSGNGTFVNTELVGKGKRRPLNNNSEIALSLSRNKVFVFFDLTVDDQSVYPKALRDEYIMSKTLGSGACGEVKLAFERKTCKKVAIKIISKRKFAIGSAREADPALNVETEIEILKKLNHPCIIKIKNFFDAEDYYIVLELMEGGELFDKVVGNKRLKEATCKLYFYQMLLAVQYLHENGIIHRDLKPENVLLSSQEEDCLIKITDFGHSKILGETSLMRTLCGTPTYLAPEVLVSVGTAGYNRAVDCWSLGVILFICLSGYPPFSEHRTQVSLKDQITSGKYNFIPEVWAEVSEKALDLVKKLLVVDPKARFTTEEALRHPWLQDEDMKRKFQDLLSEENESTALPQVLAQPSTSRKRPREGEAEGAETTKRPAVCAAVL

Turning to `N#Cc1c[nH]c2nc(N)nc(-c3ccc(S(N)(=O)=O)cc3)c12`, the “inhibition (INH)” value in series [1] was “Active”. For the same compound, the inhibition in series [2], in series [3], in series [4], in series [5], in series [6] and in series [7] was more than 80% in each case. In addition, in series [8], the inhibition is more than 80%.

By inhibition is commonly meant the percentage by which the read-out fell short of the control.
